The values below come from ChEMBL document CHEMBL1949668, “Synthesis of new α aminophosphonate system bearing Indazole moiety and their biological activity” (2012).

One test relates to Klebsiella pneumoniae. Nature of the test: Antibacterial activity Klebsiella pneumoniae at 40 ug/disc after 24 hrs by agar disc diffusion method. The following applies: for zone of inhibition at 40 µg/disc: read-out: IZ. The test is classed as functional. The method in brief:
(§1)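 Agar disc diffusion. Strains were grown in Mueller Hinton broth for 18–24 h at 37 °C. The bacterial suspension was spread on Mueller Hinton agar, and dried loaded discs were placed on it once the plates were dry. Gentamycin and […] reference discs carried 40 mcg/disc from 1 mg/ml solutions. Plates were incubated 24 h at 37 °C, and clear inhibition zones were measured in mm.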
On the technique in general: In agar diffusion tests the substance spreads into inoculated agar from a disc or well.

Another test deals with Escherichia coli. Kind of test: Antibacterial activity Escherichia coli at 40 ug/disc after 24 hrs by agar disc diffusion method. The test is classed as functional. The following applies: read-out: IZ. Summed up: as §1
Another test concerns Bacillus subtilis. Nature of the test: Antibacterial activity Bacillus subtilis at 40 ug/disc after 24 hrs by agar disc diffusion method. The test is classed as functional. The following applies: for zone of inhibition at 40 µg/disc: read-out: IZ. Summed up:
as §1

The next test has as its system Pseudomonas aeruginosa. Nature of the test: Antibacterial activity Pseudomonas aeruginosa at 40 ug/disc after 24 hrs by agar disc diffusion method. In kind it is functional. As to conditions: read-out: IZ. The method in brief:
as §1

In another test the test system is Staphylococcus aureus. Nature of the test: Antibacterial activity Staphylococcus aureus at 40 ug/disc after 24 hrs by agar disc diffusion method. In kind it is functional. The following applies: read-out: IZ. Summed up:
as §1

The subject of the next test is Salmonella typhimurium. Nature of the test: Antibacterial activity Salmonella Typhimurium at 40 ug/disc after 24 hrs by agar disc diffusion method. As to conditions: for zone of inhibition at 40 µg/disc: Salmonella enterica, read-out: IZ. In kind it is functional, Salmonella enterica subsp. enterica serovar Typhimurium. The method in brief:
as §1

On to `NC[C@H]1O[C@H](O[C@H]2[C@H](O)[C@@H](O[C@H]3O[C@H](CO)[C@@H](O)[C@H](N)[C@H]3O)[C@H](N)C[C@@H]2N)[C@H](O)[C@@H](O)[C@@H]1O` [KANAMYCIN], for which the zone of inhibition at 40 µg/disc in the test with Klebsiella pneumoniae is 18 mm; in the test with Escherichia coli it was 13 mm; in the test with Bacillus subtilis, 15 mm; in the test on Pseudomonas aeruginosa, 21 mm; in the test on Staphylococcus aureus it was 9 mm; with Salmonella typhimurium it was 14 mm.

For the compound `CCOP(=O)(OCC)C(NNC(=O)c1nn(C)c2ccccc12)c1ccccc1Br` (stereo not drawn), the zone of inhibition at 40 µg/disc with Klebsiella pneumoniae worked out at 2 mm; in the test with Escherichia coli it was 1 mm; in the test on Bacillus subtilis it was 7 mm; in the test on Pseudomonas aeruginosa it was 4 mm; in the test with Staphylococcus aureus, 1 mm; in the test on Salmonella typhimurium, 3 mm.

Consider GENTAMICIN, for which the inhibition zone (IZ) with Klebsiella pneumoniae worked out at 13 mm; with Bacillus subtilis, 15 mm; in the test with Salmonella typhimurium (Salmonella enterica subsp. enterica serovar Typhimurium), 11 mm.

Take `CCOP(=O)(OCC)C(NNC(=O)c1nn(C)c2ccccc12)c1ccccc1` (stereo not drawn): the zone of inhibition at 40 µg/disc is 3 mm with Klebsiella pneumoniae; 0 mm in the test on Escherichia coli; 5 mm with Bacillus subtilis; 1 mm in the test with Pseudomonas aeruginosa; 2 mm with Staphylococcus aureus; 2 mm in the test on Salmonella typhimurium.

Consider `CCOP(=O)(OCC)C(NNC(=O)c1nn(C)c2ccccc12)c1ccc(C(F)(F)F)cc1` (stereo not drawn), for which the zone of inhibition at 40 µg/disc in the test with Klebsiella pneumoniae worked out at 7 mm; in the test on Escherichia coli, 3 mm; in the test with Bacillus subtilis it was 4 mm; with Pseudomonas aeruginosa, 6 mm; in the test on Staphylococcus aureus it was 5 mm; in the test on Salmonella typhimurium, 5 mm.

On to `CCOP(=O)(OCC)C(NNC(=O)c1nn(C)c2ccccc12)c1cccc(F)c1` (stereo not drawn), for which the zone of inhibition at 40 µg/disc stood at 8 mm in the test with Klebsiella pneumoniae; 5 mm with Escherichia coli; 4 mm in the test with Bacillus subtilis; 7 mm in the test on Pseudomonas aeruginosa; 3 mm with Staphylococcus aureus; 4 mm in the test with Salmonella typhimurium.
